From ChEMBL document CHEMBL2034956, “Bioactive diterpenes from Callicarpa longissima” (J Nat Prod, 2012)
In brackets after ≈: the same amount, converted by molar mass.

How the values were obtained:
Format in all cases: functional, cell-based
[1] = Antiinflammatory activity in human neutrophils assessed as inhibition of FMLP/CB-induced superoxide-anion generation incubated for 5 mins prior to FMLP/CB-challenge measured after 10 mins by spectrophotometry; conditions: Neutrophil
In short: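 Human neutrophils isolated by dextran sedimentation and Ficoll centrifugation. Superoxide anion measured as superoxide dismutase-inhibitable reduction of ferricytochrome c.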

[2] = Antiinflammatory activity in human neutrophils assessed as inhibition of FMLP/CB-induced elastase release using Meo-Suc-Ala-Ala-Pro-Val-p-nitroanilide as substrate incubated for 5 mins prior to FMLP/CB-challenge by spectrophotometry; conditions: Neutrophil
In short: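 Human neutrophils isolated by dextran sedimentation and Ficoll centrifugation before elastase release measurement.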

PC-3 = test: Antiproliferative activity against human PC3 cells after 48 hrs by SRB assay; conditions: PC-3, 48 h
In short: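 Cells seeded in RPMI 1640 with 5% fetal bovine serum at 37 °C, 5% CO2. After 24 h, two plates per line TCA-fixed as time-zero reference. Compound added, then 48 h further incubation at 37 °C. Cold TCA fixation, 0.4% w/v sulforhodamine B in 1% acetic acid for 10 min, acetic acid washes, dye solubilized in 10 mM Trizma base, absorbance 515 nm. IC50 is 50% absorbance reduction versus untreated cells.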

SMILES | IC50 [1] [µg/mL] | IC50 [2] [µg/mL] | IC50 (PC-3) [µg/mL]
COc1ccc(-c2oc3cc(OC)c(OC)c(O)c3c(=O)c2OC)cc1OC [ARTEMETIN] | > 10 | > 10 | 
C=C(C)[C@@H]1CCC2=C[C@]3(C(C)C)CC[C@]2(OO3)[C@@]1(C)CCC(=O)O (relative stereo) | 3.14 (≈ 9.39 µM) | 4.66 (≈ 13.9 µM) | > 10
CC(C)c1ccc2c(c1)CC[C@@H](C(C)(C)O)[C@]2(C)CCC(=O)O (relative stereo) | > 10 | > 10 | 
C=C(C)[C@@H]1CCC2=C[C@](O)(C(C)C)CC[C@@]23OC(=O)CC[C@@]13C (relative stereo) | > 10 | > 10 | 
COc1ccc(-c2oc3cc(OC)c(OC)c(O)c3c(=O)c2OC)cc1 | > 10 | > 10 | 

Second part, the compound after the results:

IC50 [1] [µg/mL] | IC50 [2] [µg/mL] | IC50 (PC-3) [µg/mL] | SMILES
> 10 | > 10 |  | C=C1C[C@@H](O)[C@H]2C(C)(C)CCC[C@]2(C)[C@H]1CC/C(C)=C/C(=O)O
9.31 (≈ 29.2 µM) | > 10 | > 10 | C=C1CC[C@H]2C(C)(C)C(=O)CC[C@]2(C)[C@H]1CC/C(C)=C/C(=O)O
2.79 (≈ 6.11 µM) | 5.21 (≈ 11.4 µM) | > 10 | C[C@H]1[C@H](C)CC[C@]2(C(=O)O)CC[C@]3(C)C(=CC[C@@H]4[C@@]5(C)CC[C@H](O)C(C)(C)[C@@H]5CC[C@]43C)[C@H]12 [URSOLIC ACID]
5.09 (≈ 16 µM) | > 10 | > 10 | CC1=CC(=O)[C@H]2C(C)(C)CCC[C@]2(C)[C@H]1CC/C(C)=C/C(=O)O [CALLILONGISIN D]
